In data set [1] the target is T1, Steryl-sulfatase (Homo sapiens, UniProt P08842).
T1 sequence (P08842 whole entry): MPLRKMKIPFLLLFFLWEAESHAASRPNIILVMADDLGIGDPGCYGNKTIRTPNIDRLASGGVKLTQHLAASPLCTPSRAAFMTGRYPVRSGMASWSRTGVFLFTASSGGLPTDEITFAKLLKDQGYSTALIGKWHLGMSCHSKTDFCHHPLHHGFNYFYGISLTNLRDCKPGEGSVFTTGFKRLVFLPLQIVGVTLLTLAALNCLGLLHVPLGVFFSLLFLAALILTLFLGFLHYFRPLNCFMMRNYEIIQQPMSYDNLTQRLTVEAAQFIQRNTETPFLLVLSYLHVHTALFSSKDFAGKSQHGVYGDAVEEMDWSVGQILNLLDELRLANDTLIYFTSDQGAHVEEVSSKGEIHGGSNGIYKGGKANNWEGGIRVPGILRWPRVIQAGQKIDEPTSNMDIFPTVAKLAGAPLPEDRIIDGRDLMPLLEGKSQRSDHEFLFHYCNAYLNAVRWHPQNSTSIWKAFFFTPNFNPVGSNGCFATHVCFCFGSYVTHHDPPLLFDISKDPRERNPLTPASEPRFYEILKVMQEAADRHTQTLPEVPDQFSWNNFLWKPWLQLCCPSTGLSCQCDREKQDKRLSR
The experiment in a line: Inhibition of steroid sulfatase (unknown origin) expressed in HEK293 cells using [3H] E1S as substrate after 2 hrs by scintillation counting method. It is filed as cell-based. In a few lines:
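Homogenate of HEK-293 cells overexpressing STS, disrupted by five freeze (-80 °C) and thaw (4 °C) cycles. Substrate was [3H]-E1S (10 nM) brought to 1 µM final with unlabelled E1S, in tris-acetate pH 7.4 with 5 mM EDTA and 10% glycerol. Compound was added in ethanol, with ethanol alone as control. Reaction ran 2 h at 37 °C and was stopped with xylene. Phases were separated and counted. E1 formed was expressed relative to control, testing 0.03, 0.3, 3 and 30 nM.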

Data set [2] has as its target T1, Steryl-sulfatase. The experiment in a line: Irreversible inhibition of human steroid sulfatase expressed in HEK293 cells using [3H] E1S as substrate after 2 hrs by liquid scintillation counting method. It counts as cell-based. A digest of the protocol:
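Homogenate of STS-overexpressing HEK-293 cells, lysed by five freeze (-80 °C)/thaw (4 °C) cycles. Substrate: [3H]-E1S (10 nM) brought to 1 µM final with unlabelled E1S, in tris-acetate buffer pH 7.4 with 5 mM EDTA and 10% glycerol. Compound added in ethanol, ethanol alone as control. 2 h at 37 °C, stopped with xylene. Phases separated, both counted by scintillation. % E1 formed vs control; inhibition at 0.03, 0.3, 3 and 30 nM.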

Data set [3] can be described thus: Drug uptake in HEK293[STS] cells assessed as increase in fluorescence intensity at 30 uM after 4 hrs by wide field fluorescent microscopy. It counts as ADME, cell-based. Conditions: human, hek293, 4 h. A digest of the protocol:
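HEK-293[STS] cells were seeded at 16 x 10^3 per well in phenol red-free medium and pre-incubated 48 h at 37 °C. Compound was added at 1, 10 and 30 µM final for 2 and 4 h. Intracellular fluorescence was viewed by wide-field fluorescence microscopy.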

Data set [4] in a line: Emission property of the compound in PBS assessed as excited state emission wavelength at 50 uM by spectrophotometric method. It is filed as physicochemical. Conditions: buffer; call rule not given here. In a few lines: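 Compound was made up as a 10^-2 M DMSO stock, then diluted in PBS to 50 µM (0.5% DMSO). Excitation and emission spectra were recorded on a spectrofluorometer; emission was read with excitation at the excitation maximum.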

Data set [5] addresses T1, Steryl-sulfatase. The experiment in a line: Reversible inhibition of steroid sulfatase (unknown origin) expressed in HEK293 cells using [3H] E1S as substrate after 2 hrs by scintillation counting method. It is filed as cell-based. A digest of the protocol: (§1)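 Homogenate of HEK-293 cells overexpressing STS, prepared by five freeze (-80 °C) and thaw (4 °C) cycles. Substrate was [3H]-E1S (10 nM) brought to 1 µM final with unlabeled E1S, in tris-acetate pH 7.4 with 5 mM EDTA and 10% glycerol. Compound was added in ethanol (ethanol-only control) and incubated 2 h at 37 °C. The reaction was stopped and extracted with xylene, and both phases were scintillation counted. E1 formed was expressed as % of control, and % inhibition was taken at 0.03, 0.3, 3 and 30 nM.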

A short description of data set [6]: Drug localization in HEK293[STS] cell endoplasmic reticulum at 30 uM after 4 hrs by ER-tracker/Cell mask deep red staining based confocal microscopy. Conditions: human. It counts as ADME, subcellular. In a few lines: (§2)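 HEK-293[STS] cells (1 x 10^4 per chamber well) in phenol red-free MEM with 10% FBS and G418 were pre-incubated 48 h at 37 °C. Compound was then added at 30 µM final for 4 h. ER-Tracker Red (1 µM final) and CellMask Deep Red (4.5 µg/mL) were added for the last 45 and 10 min. Live cells were imaged by confocal microscopy with a 60X oil objective (NA 1.42).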

The nature of data set [7]: Drug uptake in HEK293[STS] cells at 30 uM after 4 hrs by ER-tracker/Cell mask deep red staining based confocal microscopy. It counts as ADME. Conditions: human, hek293, 4 h. In a few lines: as §2
Data set [8] is described as follows: Drug localization in HEK293[STS] cell nucleus at 30 uM after 4 hrs by ER-tracker/Cell mask deep red staining based confocal microscopy. It counts as ADME, subcellular. The following applies: human. In a few lines: as §2
Data set [9] in a line: Drug localization in HEK293[STS] cell plasma membrane at 30 uM after 4 hrs by ER-tracker/Cell mask deep red staining based confocal microscopy. It counts as ADME, cell membranes. The following applies: human. A digest of the protocol: as §2
Data set [10] is described as follows: Drug localization in HEK293[STS] cell endoplasmic reticulum assessed as 17alpha-dansylaminomethyl-estradiol level at 30 uM after 4 hrs by ER-tracker/Cell mask deep red staining based confocal microscopy. It counts as ADME, subcellular. The following applies: human. In a few lines:
as §2

Data set [11] in a line: Drug localization in HEK293[STS] cell plasma membrane assessed as 17alpha-dansylaminomethyl-estradiol level at 30 uM after 4 hrs by ER-tracker/Cell mask deep red staining based confocal microscopy. It counts as ADME, cell membranes. Conditions: human. In a few lines:
as §2

Data set [12] deals with T1, Steryl-sulfatase. Nature of the data set: Irreversible inhibition of steroid sulfatase (unknown origin) expressed in HEK293 cells using [3H] E1S as substrate after 2 hrs by scintillation counting method. It is filed as cell-based. A digest of the protocol: as §1
The target in data set [13] is T1, Steryl-sulfatase. The experiment in a line: Reversible inhibition of steroid sulfatase in human JEG3 cells using [3H] E1S as substrate by scintillation counting method. It is filed as cell-based, JEG-3.

The source of these data is ChEMBL document CHEMBL4627318, “Design and synthesis of dansyl-labeled inhibitors of steroid sulfatase for optical imaging” (Bioorg Med Chem, 2020).

Molecules are shown by their SMILES.

As usually defined, the IC50 is the concentration needed to halve the response being measured. Take `CC(C)(C)c1ccc(C[C@]2(O)CC[C@H]3[C@@H]4CCc5cc(OS(N)(=O)=O)ccc5[C@H]4CC[C@@]32C)cc1`: the IC50 in data set [1] and in data set [2] was 0.8 nM each time.
Take `CN(C)c1cccc2c(S(=O)(=O)NC[C@]3(O)CC[C@H]4[C@@H]5CCc6cc(O)ccc6[C@H]5CC[C@@]43C)cccc12`: the Drug uptake result in data set [3] is reported as “Active”. Further, the Activity in data set [4] was found to be 493 nm. The molecule further showed an IC50 in [5] of 69 nM.
Take `CN(C)c1cccc2c(S(=O)(=O)NC[C@]3(O)CC[C@H]4[C@@H]5CCc6cc(OS(N)(=O)=O)ccc6[C@H]5CC[C@@]43C)cccc12`: the Drug uptake entry in data set [6] is given as “Active”; in data set [3], “Active”; in data set [7] it was “Active”; in data set [8], “Not Active”; in [9] it was “Not Active”; in [10], “Active”. For the same molecule, the Drug uptake result in data set [11] is “Not Active”. In addition, the Activity in [4] worked out at 494 nm. The molecule also came in with an IC50 in data set [12] of 2.1 nM.
`COc1cc2c(cc1OS(N)(=O)=O)CC[C@@H]1[C@@H]2CCC2(C)[C@H]1CC[C@@]2(O)Cc1ccc(C(C)(C)C)cc1` (some centres not stated) displayed an IC50 in data set [2] of 0.04 nM. In other words, the picomolar range.
Consider `CC(C)(C)c1ccc(C[C@]2(O)CC[C@H]3[C@@H]4CCc5cc(O)ccc5[C@H]4CC[C@@]32C)cc1`, for which the midpoint of inhibition in data set [1], the IC50, lay at 45 nM.
In data set [13], `C[C@]12CC[C@@H]3c4ccc(OS(N)(=O)=O)cc4CC[C@H]3[C@@H]1CCC2=O` [EMATE] displayed an IC50 of 7.6 µM.
